# Published values collected from several papers.
# Target: Tyrosine-protein kinase Yes (YES1, Homo sapiens, UniProt P07947)
Compound,read-out,method,concentration,remaining binding
F[C@@H]1CCN(c2nccc(-c3cnn4ncccc34)n2)C1,binding,,1 µM,90%
Cc1c(NC(=O)c2cc(C(N)=O)nc3cc(F)ccc23)c(C(F)(F)F)nn1Cc1ccc(C#N)cc1,cell-free assay,competition with immobilised ligand,1 µM,66%
CN1CCN(c2ccc(Nc3nccc(-c4ccccc4)n3)cc2C(F)(F)F)CC1,binding,,10 µM,56%
O=C(NCCCN1CCOCC1)c1ccc(Nc2nccc(-c3cc4ccccc4s3)n2)cc1,binding,competition with immobilised ligand,1 µM,91%
N[C@@H]1CCN(c2nccc(-c3cnn4ncccc34)n2)C1,binding,,1 µM,100%
CC(=O)N1CCC(c2ccc(C(=O)NC(=N)N)cc2C(F)(F)F)CC1,cell-free assay,competition with immobilised ligand,1 µM,98%
O=C(c1ccc(Nc2ncc(Cl)c(-c3ccc(Cl)s3)n2)cc1)N1CCC(N2CCCC2)CC1,binding,competition with immobilised ligand,1 µM,55%
COc1cnc(Nc2cccc(S(N)(=O)=O)c2)nc1N1CCN(c2ccccc2)C(=O)C1,binding,competition with immobilised ligand,1 µM,100%
CN(CCCC(F)(F)F)c1nccc(-c2cnn3ncccc23)n1,binding,,1 µM,94%
C[C@H](NC(=O)c1cnc2n1[C@](C)(Cc1ccc(C#N)cc1)C(=O)N2c1cc(Cl)c(F)c(Cl)c1)C(=O)NC1(c2ccccn2)CC1,cell-free assay,competition with immobilised ligand,1 µM,100%
c1cnn2ncc(-c3ccnc(N4CCC45COC5)n3)c2c1,binding,,1 µM,72%
O=C(Nc1c[nH]nc1C(=O)NC1CCNCC1)c1cc(F)cc(F)c1,binding,competition with immobilised ligand,1 µM,100%
COc1ccnn2ncc(-c3ccnc(N(C)C)n3)c12,binding,,1 µM,100%
C[C@@H](c1ccc(-n2cnc3c(N)ncnc32)cc1)N1CCc2nn(C)c(Cc3ccccc3)c2C1=O,binding,competition with immobilised ligand,0.1 µM,74%
C=CC(=O)N1CCC(C(=O)NCC(=O)N2CCN(c3nc(-c4cnc(N)nc4C(F)F)nc(N4CCOCC4)n3)CC2)CC1,binding,competition with immobilised ligand,1 µM,97%
O=C(c1ccc(Nc2nccc(-c3cc4ccccc4s3)n2)cc1)N1CCC(N2CCCC2)CC1,binding,competition with immobilised ligand,1 µM,93%
CN(c1ccnc(CNc2nc(Nc3ccc4c(c3)CC(=O)N4)ncc2C(F)(F)F)n1)S(C)(=O)=O,cell-free assay,competition with immobilised ligand,1 µM,77%
C[C@H]1CCN(c2nccc(-c3cnn4ncccc34)n2)C1,binding,,1 µM,94%
Cc1ccc(-n2nc(C(C)(C)C)cc2NC(=O)Nc2ccc(-n3c(N)c(C(N)=O)c4nc5ccc(NCCCN)cc5nc43)cc2)cc1,cell-free assay,competition with immobilised ligand,1 µM,1.9%
O=C(NCc1ncc(C(F)(F)F)cc1Cl)c1ccc2c(c1)C1(CCS(=O)(=O)CC1)[C@H](C1CC1)N2S(=O)(=O)c1ccc(F)cc1,cell-free assay,competition with immobilised ligand,1 µM,90%
Nc1ncc2c(n1)-c1c([nH]c3ccc(C#CC4CC4)cc13)CCCC2,binding,competition with immobilised ligand,1 µM,100%
CCC(=N\O)/C(C)=C/c1ccc(F)cc1,cell-free assay,competition with immobilised ligand,1 µM,87%
c1cncc(-c2cccc(Nc3nccc(NC4CCCCC4)n3)c2)c1,binding,competition with immobilised ligand,10 µM,28%
COc1ccc2cc(OCC3(C(=O)O)CN(C(=O)c4ccc(F)cc4)C3)ccc2c1,cell-free assay,competition with immobilised ligand,1 µM,100%
CN(C)c1nccc(-c2cnc3ncccn23)n1,binding,,1 µM,88%
